# Data: ChEMBL document CHEMBL5036308, “Chiral Alkyl Groups at Position 3(1') of Pyropheophorbide-a Specify Uptake and Retention by Tumor Cells and Are Essential for Effective Photodynamic Therapy” (J Med Chem, 2021)
# Activity calls are given as the source filed them. No cut-off for these calls is given here.
# How the values were obtained:
# FaDu-124 = assay: Binding affinity to human FaDu-124 cell membrane surface measured at 1600 nM incubated for 30 mins at 0 degC; assay type: tissue-based
# Summary of the method: (§1)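 FaDu-124 cells, 30 min on ice in serum-free DMEM with 1600 nM PS, then cell-associated fluorescence imaged. For diffusion into cells, cultures were then held 30 min at 37°C in fresh serum-free medium and imaged again.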
# [1] = Drug uptake in human HN-143-T-EC cells assessed as drug retention in endoplasmic reticulum measured after 72 hrs by fluorescent microscopy; assay type: ADME, cell-based
# [2] = Drug uptake in human HN-143 T-EC cells assessed as drug retention at 1600 nM incubated for 24 hrs in presence of 10% fetal bovine serum measured after 72 hrs chase period by fluorescent microscopy imaging based analysis; assay type: ADME, cell-based; conditions: 1.6 µM
# Summary of the method: (§2)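 Cells incubated 24 h in medium with 10% serum and 1600 nM PS, then chased in PS-free medium for up to 72 h with daily medium changes. Cellular PS was measured daily by fluorescence microscopy; net fluorescence intensity per full image frame was quantified in arbitrary units.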
# [3] = Drug uptake in human HN-143-T-EC cells assessed as drug retention in mitochondria measured after 72 hrs chase period by fluorescent microscopy; assay type: ADME
# [4] = Drug uptake in human FaDu-124 cell membrane assessed as drug internalization at 1600 nM incubated for 30 mins at 37 degC; assay type: ADME, cell-based; conditions: fadu-124, 0.5 h, 1.6 µM; summary of the method: as §1
# [5] = Photoreactivation in human HN-85 T-EC cells at 100 to 400 nM in presence of 10% fetal bovine serum under 3 J/cm^2 light for 9 mins measured after 24 hrs by Western blotting analysis; conditions: 0.15 h, 0.4 µM
# [6] = Drug uptake in human HN-85 T-EC cells assessed as drug retention at 1600 nM incubated for 24 hrs in presence of 10% fetal bovine serum measured after 24 hrs chase period by fluorescent microscopy; assay type: ADME, cell-based; conditions: 1.6 µM
# [7] = Drug uptake in human HN-143 T-EC cells assessed as slow release by measuring drug retention at 1600 nM incubated for 24 hrs in presence of 10% fetal bovine serum measured after 48 hrs chase period by fluorescent microscopy imaging based analysis; assay type: ADME, cell-based; conditions: 1.6 µM; summary of the method: as §2
# HNT1 = assay: Binding affinity to human HNT1 cell plasma membrane with CFSE-labeled HN-87 T-Fb assessed as drug retention at 1600 nM incubated for 24 hrs in presence of 10% fetal bovine serum measured after 24 hrs chase period by fluorescent microscopy; assay type: cell membranes
# Summary of the method: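 HNT1 cells (p 72) co-cultured on collagen-1 with CFSE-stained HN-87 T-Fb fibroblasts (added to 24 h-old tumor cultures, grown 3–7 days to confluence). Treated 24 h with DMEM + 10% FBS and 1600 nM PS, chased 24 h in DMEM + 10% FBS, then fluorescence imaged under identical conditions.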
# TEC1-2 = assay: Binding affinity to human TEC1-2 cell plasma membrane assessed as drug retention at 1600 nM incubated for 24 hrs in presence of 10% fetal bovine serum measured after 48 hrs chase period by fluorescent microscopy; assay type: cell membranes
# [8] = Drug uptake in human FaDu clone 49 cells assessed as drug retention at 1600 nM incubated for 24 hrs in presence of 10% fetal bovine serum measured after 72 hrs chase period by fluorescent microscopy imaging based analysis; assay type: ADME, cell-based; conditions: fadu clone 49, 72 h, 1.6 µM; summary of the method: as §2
# [9] = Photoreactivation in human TEC21 cells assessed as STAT3cross-linking in presence of 10% fetal bovine serum under 665 nm light for 9 mins measured after 24 hrs by immune blot analysis; assay type: cell-based; conditions: tec-21, 0.15 h
# Summary of the method: (§3)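 TEC-21 cells (p 8) treated 24 h in RPMI + 10% FBS with PS, imaged, chased 48 h in RPMI + 10% FBS, then irradiated 9 min with 665 nm light (6 mW/cm²). Cells were extracted immediately and immunoblotted for STAT3 crosslinking, EGFR and phospho-p38 MAPK.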
# [10] = Drug uptake in human HN-143 T-EC cells assessed as drug retention at 1600 nM incubated for 24 hrs in presence of 10% fetal bovine by fluorescent microscopy imaging based analysis; assay type: ADME, cell-based; conditions: 1.6 µM; summary of the method: as §2
# [11] = Drug uptake in human HN-T1 cells assessed as drug retention at 1600 nM incubated for 24 hrs in presence of 10% fetal bovine serum measured after 72 hrs chase period by fluorescent microscopy imaging based analysis; assay type: ADME, cell-based; conditions: hnt1, 72 h, 1.6 µM; summary of the method: as §2
# [12] = Drug uptake in human FaDu-124 cells assessed as drug retention at 1600 nM incubated for 24 hrs in presence of 10% fetal bovine serum measured after 48 hrs chase period by fluorescent microscopy; assay type: ADME, cell-based; conditions: fadu-124, 48 h, 1.6 µM
# [13] = Drug uptake in human TEC-1 cells assessed as drug retention at 1600 nM incubated for 24 hrs in presence of 10% fetal bovine serum measured after 48 hrs chase period by fluorescent microscopy; assay type: ADME, cell-based; conditions: tec-1, 48 h, 1.6 µM
# Summary of the method: (§4)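 Confluent cultures (e.g. HN-77 T-EC, p 13) incubated 24 h in RPMI + 10% FBS with 1600 nM PS, then 48 h chase in RPMI + 10% FBS. Fluorescence images recorded and net fluorescence intensity quantified.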
# [14] = Drug uptake in human TEC-21 cells assessed as drug retention at 1600 nM incubated for 24 hrs in presence of 10% fetal bovine serum measured after72 hrs chase period by fluorescent microscopy imaging based analysis; assay type: ADME, cell-based; conditions: tec-21, 72 h, 1.6 µM; summary of the method: as §2
# [15] = Drug uptake in human HNT1 cells with CFSE-labeled HN-101 T-Fb assessed as drug retention at 1600 nM incubated for 24 hrs in presence of 10% fetal bovine serum measured after 24 hrs chase period by fluorescent microscopy; assay type: ADME, cell-based; conditions: hnt1, 24 h, 1.6 µM
# Summary of the method: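 Co-cultures of HNT1 cells (p 103) with CFSE-labeled HN-101 T-Fb on collagen-1 matrix; 24 h in DMEM + 10% FBS with 1600 nM PS, then 24 h chase in PS-free medium; cell-associated fluorescence imaged by microscopy.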
# [16] = Drug uptake in human HN-142 T-EC cells assessed as drug retention at 1600 nM incubated for 24 hrs in presence of 10% fetal bovine serum measured after 48 hrs chase period by fluorescent microscopy; assay type: ADME, cell-based; conditions: 1.6 µM; summary of the method: as §4
# [17] = Drug uptake in human HN-90 T-EC cells assessed as drug retention at 1600 nM incubated for 24 hrs in presence of 10% fetal bovine serum measured after 72 hrs chase period by fluorescent microscopy imaging based analysis; assay type: ADME, cell-based; conditions: 1.6 µM; summary of the method: as §2
# [18] = Lipophilicity, logP of the compound; assay type: physicochemical; conditions: octanol/water
# [19] = Drug uptake in human HN-77 T-EC cells assessed as drug retention at 1600 nM incubated for 24 hrs in presence of 10% fetal bovine serum measured after 48 hrs chase period by fluorescent microscopy; assay type: ADME, cell-based; conditions: 1.6 µM; summary of the method: as §4
# [20] = Drug uptake in human L237 cells assessed as drug retention at 1600 nM incubated for 24 hrs in presence of 10% fetal bovine serum measured after 48 hrs chase period by fluorescent microscopy; assay type: ADME, cell-based; conditions: l237, 48 h, 1.6 µM; summary of the method: as §4
# [21] = Drug uptake in human HNT1 cells assessed as drug retention at 1600 nM incubated for 24 hrs in presence of 10% fetal bovine serum measured after 48 hrs chase period by fluorescent microscopy; assay type: ADME, cell-based; conditions: hnt1, 48 h, 1.6 µM
# [22] = Drug uptake in human HNT1 cells assessed as drug retention at 1600 nM incubated for 24 hrs in presence of 10% fetal bovine serum measured after 24 hrs chase period by fluorescent microscopy; assay type: ADME, cell-based; conditions: hnt1, 24 h, 1.6 µM
# HN-143 T-EC = assay: Binding affinity to human HN-143 T-EC cell membrane surface measured at 1600 nM incubated for 30 min; assay type: tissue-based
# [23] = Drug uptake in human HN-T1 cells assessed as drug internalization at 1600 nM incubated for 24 hrs in presence of 10% fetal bovine serum measured after 24 hrs chase period by fluorescent microscopy; assay type: ADME, cell-based; conditions: hnt1, 24 h, 1.6 µM
# [24] = Photoreactivation in human TEC21 cells in presence of 10% fetal bovine serum under 665 nm light for 9 mins measured after 24 hrs by immune blot analysis; assay type: cell-based; conditions: tec-21, 24 h; summary of the method: as §3
# [25] = Solubility of the compound; assay type: physicochemical
smiles,measurement,setting,value
C=Cc1c(C)c2cc3nc(c4c5[nH]c(cc6nc(cc1[nH]2)C(C)=C6CC)c(C)c5C(=O)C4)[C@@H](CCC(=O)O)C3C (some centres not stated),Activity,FaDu-124,inactive
CCCCOC(CCC)c1c(C)c2cc3nc(c4c5[nH]c(cc6nc(cc1[nH]2)C(C)=C6CC)c(C)c5C(=O)C4)[C@@H](CCC(=O)OC)C3C (some centres not stated),Drug uptake,[1],Active
same,Drug uptake,[2],Active
same,Drug uptake,[3],Active
CCCCCCSC(C)c1c(C)c2cc3nc(c4c5[nH]c(cc6nc(cc1[nH]2)C(C)=C6CC)c(C)c5C(=O)C4)[C@@H](CCC(=O)OC)C3C (some centres not stated),Drug uptake,[4],Active
same,Activity,FaDu-124,Active
same,Drug uptake,[2],Active
CCCCC(C)OC(C)c1c(C)c2cc3nc(c4c5[nH]c(cc6nc(cc1[nH]2)C(C)=C6CC)c(C)c5C(=O)C4)[C@@H](CCC(=O)OC)C3C (some centres not stated),Drug metabolism,[5],Metabolite_Detected
same,Drug uptake,[6],Not Active
same,Drug uptake,[1],Active
same,Drug uptake,[2],Active
same,Drug uptake,[7],Active
same,Drug uptake,[3],Active
CCCCC(C)OCc1c(C)c2cc3nc(c4c5[nH]c(cc6nc(cc1[nH]2)C(C)=C6CC)c(C)c5C(=O)C4)[C@@H](CCC(=O)OC)C3C (some centres not stated),Activity,HNT1,inactive
same,Activity,TEC1-2,inactive
CCCCCCOC(C)c1c(C)c2cc3nc(c4c5[nH]c(cc6nc(cc1[nH]2)C(C)=C6CC)c(C)c5C(=O)C4)[C@@H](CCC(=O)O)C3C (some centres not stated),Drug uptake,[8],Active
same,Activity,[9],0.4%
same,Drug uptake,[10],Active
same,Drug uptake,[11],Active
same,Drug uptake,[12],Not Active
same,Drug uptake,[4],Active
same,Drug uptake,[13],Not Active
same,Drug uptake,[14],Active
same,Drug uptake,[15],Active
same,Drug uptake,[16],Not Active
same,Drug uptake,[17],Active
same,Activity,FaDu-124,Active
same,Drug uptake,[2],Active
same,logP,[18],6.01
same,Drug uptake,[19],Not Active
same,Drug uptake,[20],Not Active
same,Drug uptake,[21],Not Active
same,Drug uptake,[3],Active
same,Drug uptake,[22],Not Active
CCCCC(C)OC(C)c1c(C)c2cc3nc(c4c5[nH]c(cc6nc(cc1[nH]2)C(C)=C6CC)c(C)c5C(=O)C4)[C@@H](CCC(=O)O)C3C (some centres not stated),Activity,HN-143 T-EC,Active
same,Drug uptake,[10],Active
same,Drug uptake,[6],Not Active
same,Drug uptake,[1],Active
same,Drug uptake,[2],Active
same,Drug uptake,[3],Active
same,Drug uptake,[22],Active
CCCCc1c(C)c2cc3nc(c4c5[nH]c(cc6nc(cc1[nH]2)C(C)=C6CC)c(C)c5C(=O)C4)[C@@H](CCC(=O)OC)C3C (some centres not stated),Drug uptake,[23],Active
CCCCCCOC(CCC)c1c(C)c2cc3nc(c4c5[nH]c(cc6nc(cc1[nH]2)C(C)=C6CC)c(C)c5C(=O)C4)[C@@H](CCC(=O)OC)C3C (some centres not stated),Drug uptake,[1],Active
same,Drug uptake,[2],Active
same,Drug uptake,[3],Active
CCCCC(C)OCc1c(C)c2cc3nc(c4c5[nH]c(cc6nc(cc1[nH]2)C(C)=C6CC)c(C)c5C(=O)C4)[C@@H](CCC(=O)O)C3C (some centres not stated),Activity,HN-143 T-EC,Active
same,Activity,[9],0.2%
same,Drug uptake,[10],Active
same,Drug metabolism,[24],Metabolite_Detected
same,Drug uptake,[2],Active
same,Drug uptake,[22],Active
CCCCCCOC(C)c1c(C)c2cc3nc(c4c5[nH]c(cc6nc(cc1[nH]2)C(C)=C6CC)c(C)c5C(=O)C4)[C@@H](CCC(=O)OC)C3C (some centres not stated),Drug uptake,[4],Active
same,Drug uptake,[1],Active
same,Activity,FaDu-124,Active
same,Drug uptake,[2],Active
same,Drug uptake,[3],Active
CCCCCCOCc1c(C)c2cc3nc(c4c5[nH]c(cc6nc(cc1[nH]2)C(C)=C6CC)c(C)c5C(=O)C4)[C@@H](CCC(=O)OC)C3C (some centres not stated),Activity,HNT1,inactive
same,Activity,TEC1-2,inactive
CCCCCCOCc1c(C)c2cc3nc(c4c5[nH]c(cc6nc(cc1[nH]2)C(C)=C6CC)c(C)c5C(=O)C4)[C@@H](CCC(=O)O)C3C (some centres not stated),Activity,HN-143 T-EC,Active
CCCCCCCCc1c(C)c2cc3nc(c4c5[nH]c(cc6nc(cc1[nH]2)C(C)=C6CC)c(C)c5C(=O)C4)[C@@H](CCC(=O)O)C3C (some centres not stated),solubility,[25],Soluble
same,Drug uptake,[10],Not Active
same,Drug uptake,[2],Active
CCCCc1c(C)c2cc3nc(c4c5[nH]c(cc6nc(cc1[nH]2)C(C)=C6CC)c(C)c5C(=O)C4)[C@@H](CCC(=O)O)C3C (some centres not stated),Drug uptake,[23],Active
CCCCCCOC(CCC)c1c(C)c2cc3nc(c4c5[nH]c(cc6nc(cc1[nH]2)C(C)=C6CC)c(C)c5C(=O)C4)[C@@H](CCC(=O)O)C3C (some centres not stated),Drug uptake,[10],Active
same,Drug uptake,[1],Active
same,Drug uptake,[2],Active
same,logP,[18],6.01
same,Drug uptake,[3],Active
CCCCCCSC(C)c1c(C)c2cc3nc(c4c5[nH]c(cc6nc(cc1[nH]2)C(C)=C6CC)c(C)c5C(=O)C4)[C@@H](CCC(=O)O)C3C (some centres not stated),Drug uptake,[10],Active
same,Drug uptake,[4],Active
same,Activity,FaDu-124,Active
same,Drug uptake,[2],Active
